Here are results for 4 molecules from ChEMBL document CHEMBL1157556, “Synthesis and biological screening of a combinatorial library of beta-chlorovinyl chalcones as anticancer, anti-inflammatory and antimicrobial agents” (Bioorg Med Chem, 2010).

Data set [1] concerns Klebsiella pneumoniae. Nature of the data set: Antibacterial activity against Klebsiella pneumoniae NCIM 2957 at 50 ug/ml after 24 hrs agar diffusion method. It counts as functional. Conditions: NCIM 2957, 24 h, read-out: IZ. In short, it runs like this: (§1)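 Agar well diffusion on Mueller Hinton agar seeded with 0.1 mL of a 10⁵ cfu/mL suspension in 0.85% saline. Compounds dissolved in DMSO, final concentrations 25–250 µg/mL, 0.1 mL loaded per 6 mm well. DMSO (1%) control; tetracycline (10 µg/mL) reference. Duplicate plates incubated 24 h at 37 °C. Inhibition zone read in mm. MIC taken as lowest concentration giving complete growth inhibition.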

Data set [2] relates to Proteus vulgaris. Nature of the data set: Antibacterial activity against Proteus vulgaris MTCC 1771 at 50 ug/ml after 24 hrs agar diffusion method. It counts as functional. Conditions: MTCC 1771, 24 h, read-out: IZ. The method, boiled down: as §1
For data set [3], the system named is ACHN. Nature of the data set: Anticancer activity against human ACHN cells at 10 uM after 48 hrs by propidium iodide fluorescence assay. It counts as functional. The method, boiled down: (§2)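 Propidium iodide DNA-fluorescence assay. Seeding 3000–7500 cells/well, 24 h recovery at 37 °C in 5% CO₂. Compounds in 0.1% DMSO added to triplicate wells at 10 µM. Flavopiridol 700 nM and gemcitabine 500 nM as reference inhibitors. Plates frozen at −80 °C for 24 h, thawed to room temperature, fluorescence read at excitation 530 nm and emission 620 nm. Percent cytotoxicity calculated.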

The subject of data set [4] is Proteus vulgaris. Nature of the data set: Antibacterial activity against Proteus vulgaris MTCC 1771 after 24 hrs. Conditions: MTCC 1771, 24 h. It counts as functional. The method, boiled down: as §1
Data set [5] relates to THP-1. The experiment in a line: Cytotoxicity against human THP1 cells assessed as CCK8 release at 10 uM after 24 hrs by ELISA. It counts as cell-based. The settings on record: thp-1, 24 h. The method, boiled down: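 Same THP-1 cytokine-assay cells, with compounds in 0.5% DMSO and LPS stimulation, were scored in parallel for cytotoxicity by CCK-8.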
For another data set, the system named is Trichoderma viride. Nature of the data set: Antifungal activity against Trichoderma viride MTCC 167 at 100 ug/ml after 48 hrs agar diffusion method. It counts as functional. Conditions: MTCC 167, 48 h, read-out: IZ. The method, boiled down:
(§3)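 Fungal spore suspensions in sterile distilled water adjusted to 10⁶ cfu/mL; 0.1 mL spread on Sabouraud dextrose agar. Wells of 6 mm filled with 0.1 mL compound dilution in DMSO. DMSO (1%) control; nystatin (30 µg/mL) reference. Duplicate plates incubated at 28 °C for 48 h. Activity read as inhibition zone diameter in mm.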

Data set [6] concerns Staphylococcus aureus. The experiment in a line: Antibacterial activity against Staphylococcus aureus MTCC 96 after 24 hrs. It counts as functional. Conditions: MTCC 96, 24 h. The method, boiled down:
as §1

Data set [7] has as its system Calu-1. Nature of the data set: Anticancer activity against human Calu1 cells at 10 uM after 48 hrs by propidium iodide fluorescence assay. It counts as functional. In short, it runs like this: as §2
In a further data set the test system is Candida albicans. The experiment in a line: Antifungal activity against Candida albicans MTCC 227 at 100 ug/ml after 48 hrs agar diffusion method. It counts as functional. The settings on record: MTCC 227, 48 h, read-out: IZ. The method, boiled down: as §3
Data set [8] deals with THP-1. The experiment in a line: Antiinflammatory activity in human THP1 cells assessed as inhibition of LPS-induced TNFalpha release at 10 uM after 24 hrs by ELISA. It counts as functional. Conditions: THP-1, 24 h. The method, boiled down:
(§4)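 THP-1 cells grown in RPMI 1640 with 10% FBS, penicillin and streptomycin, then PMA-differentiated. Compounds in 0.5% DMSO preincubated 30 min at 37 °C before LPS (E. coli 0127:B8) stimulation. TNF-α and IL-6 release measured by kit per the manufacturer (BD Biosciences). Percent inhibition calculated relative to control. Dexamethasone 1 µM as reference.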

The test system of data set [9] is THP-1. Nature of the data set: Antiinflammatory activity in human THP1 cells assessed as inhibition of LPS-induced IL6 release at 10 uM after 24 hrs by ELISA. It counts as functional. The settings on record: THP-1, 24 h. In short, it runs like this: as §4
The subject of data set [10] is Bacillus subtilis. Nature of the data set: Antibacterial activity against Bacillus subtilis MTCC 1789 after 24 hrs. It counts as functional. The settings on record: MTCC 1789, 24 h. In short, it runs like this: as §1
For data set [11], the system named is Escherichia coli. The experiment in a line: Antibacterial activity against Escherichia coli MTCC 1650 after 24 hrs. It counts as functional. The settings on record: MTCC 1650, 24 h. The method, boiled down: as §1
In a further data set the test system is Aspergillus niger. The experiment in a line: Antifungal activity against Aspergillus niger MTCC 1781 at 100 ug/ml after 48 hrs agar diffusion method. It counts as functional. Conditions: MTCC 1781, 48 h, read-out: IZ. The method, boiled down:
as §3

Data set [12] deals with HCT-116. The experiment in a line: Anticancer activity against human HCT116 cells at 10 uM after 48 hrs by propidium iodide fluorescence assay. It counts as functional. In short, it runs like this:
as §2

Data set [13] relates to Staphylococcus aureus. Nature of the data set: Antibacterial activity against Staphylococcus aureus MTCC 96 at 50 ug/ml after 24 hrs agar diffusion method. The settings on record: MTCC 96, 24 h, read-out: IZ. It counts as functional. The method, boiled down:
as §1

For data set [14], the system named is NCI-H460. The experiment in a line: Anticancer activity against human H460 cells at 10 uM after 48 hrs by propidium iodide fluorescence assay. It counts as functional. The method, boiled down:
as §2

The next data set concerns Aspergillus flavus. Nature of the data set: Antifungal activity against Aspergillus flavus MTCC 2501 at 100 ug/ml after 48 hrs agar diffusion method. It counts as functional. Conditions: MTCC 2501, 48 h, read-out: IZ. In short, it runs like this: as §3
Data set [15] concerns Bacillus subtilis. Nature of the data set: Antibacterial activity against Bacillus subtilis MTCC 1789 at 50 ug/ml after 24 hrs agar diffusion method. The settings on record: MTCC 1789, 24 h, read-out: IZ. It counts as functional. The method, boiled down:
as §1

Data set [16] deals with PANC-1. The experiment in a line: Anticancer activity against human PANC1 cells at 10 uM after 48 hrs by propidium iodide fluorescence assay. It counts as functional. The method, boiled down:
as §2

Data set [17] concerns Klebsiella pneumoniae. The experiment in a line: Antibacterial activity against Klebsiella pneumoniae NCIM 2957 after 24 hrs. The settings on record: NCIM 2957, 24 h. It counts as functional. In short, it runs like this: as §1
Data set [18] has as its system Escherichia coli. Nature of the data set: Antibacterial activity against Escherichia coli MTCC 1650 at 50 ug/ml after 24 hrs agar diffusion method. It counts as functional. Conditions: MTCC 1650, 24 h, read-out: IZ. The method, boiled down: as §1
Another data set relates to Penicillium chrysogenum. Nature of the data set: Antifungal activity against Penicillium chrysogenum MTCC 1996 at 100 ug/ml after 48 hrs agar diffusion method. It counts as functional. Conditions: MTCC 1996, 48 h, read-out: IZ. In short, it runs like this:
as §3

Data set [19] concerns ACHN. The experiment in a line: Anticancer activity against human ACHN cells at 500 nM after 48 hrs by propidium iodide fluorescence assay. It counts as functional. In short, it runs like this:
as §2

Data set [20] relates to HCT-116. Nature of the data set: Anticancer activity against human HCT116 cells at 500 nM after 48 hrs by propidium iodide fluorescence assay. It counts as functional. The method, boiled down: as §2
Data set [21] concerns PANC-1. Nature of the data set: Anticancer activity against human PANC1 cells at 500 nM after 48 hrs by propidium iodide fluorescence assay. It counts as functional. In short, it runs like this: as §2
For data set [22], the system named is NCI-H460. The experiment in a line: Anticancer activity against human H460 cells at 500 nM after 48 hrs by propidium iodide fluorescence assay. It counts as functional. The method, boiled down:
as §2

Data set [23] deals with Calu-1. The experiment in a line: Anticancer activity against human Calu1 cells at 500 nM after 48 hrs by propidium iodide fluorescence assay. It counts as functional. In short, it runs like this:
as §2

Values after ≈ are worked out from the molar mass of the structure shown.

As for `COc1ccc(C(=O)/C=C/C=C(\Cl)c2ccc(Br)cc2)c(OC)c1`, the zone of inhibition at 50 µg/mL stood at 18 mm in the data set on Klebsiella pneumoniae [1]; 10 mm in the data set on Proteus vulgaris [2]; 12 mm in the data set on Staphylococcus aureus [13]; 16 mm in the data set with Bacillus subtilis [15]; 13 mm with Escherichia coli [18]. Further, the Activity in the data set on ACHN [3] is given as 39%; in the data set with THP-1 [5], 0%; in the data set on Calu-1 [7], 27%; in the data set with HCT-116 [12] it was 22%; in the data set with NCI-H460 [14], 16%; in the data set on PANC-1 [16] it was 33%. Also, the MIC in the data set on Proteus vulgaris [4], against Staphylococcus aureus [6], in the data set with Bacillus subtilis [10], in the data set with Escherichia coli [11] and against Klebsiella pneumoniae [17] was 50 µg/mL (≈ 123 µM) each time. Further, the zone of inhibition at 100 µg/mL was found to be 16 mm in the data set on Trichoderma viride; 12 mm in the data set with Candida albicans; 12 mm with Aspergillus niger; 18 mm in the data set with Aspergillus flavus; 16 mm in the data set with Penicillium chrysogenum. Also, the inhibition at 10 µM was found to be 0% in the data set on THP-1 [8] and 36% in the data set with THP-1 [9].

Turning to `Nc1ccn([C@@H]2O[C@H](CO)[C@@H](O)C2(F)F)c(=O)n1` [GEMCITABINE], the Activity in the data set on ACHN [19] is on record as 70%; in the data set with HCT-116 [20] it was 76%; with PANC-1 [21], 71%; with NCI-H460 [22], 68%; in the data set with Calu-1 [23], 70%.

On to `COc1ccc(C(=O)/C=C/C=C(\Cl)c2cccc(Cl)c2)c(OC)c1`, for which the zone of inhibition at 50 µg/mL in the data set with Klebsiella pneumoniae [1] was found to be 16 mm; with Proteus vulgaris [2], 13 mm; in the data set with Staphylococcus aureus [13] it was 16 mm; in the data set on Bacillus subtilis [15] it was 18 mm; with Escherichia coli [18], 12 mm. The Activity in the data set on ACHN [3] is 32%; with THP-1 [5], 0%; with Calu-1 [7], 40%; in the data set with HCT-116 [12], 37%; with NCI-H460 [14], 31%; in the data set on PANC-1 [16], 32%. Moreover, the MIC against Proteus vulgaris [4], against Staphylococcus aureus [6], against Bacillus subtilis [10], against Escherichia coli [11] and with Klebsiella pneumoniae [17] was 50 µg/mL (≈ 138 µM) each time. The zone of inhibition at 100 µg/mL in the data set with Trichoderma viride came out at 13 mm; with Candida albicans it was 10 mm; in the data set with Aspergillus niger, 14 mm; in the data set with Aspergillus flavus, 15 mm; in the data set on Penicillium chrysogenum it was 10 mm. Moreover, the inhibition at 10 µM with THP-1 [8] stood at 0%; in the data set on THP-1 [9] it was 7%.

On to `COc1ccc(/C(Cl)=C/C=C/C(=O)c2ccc(OC)cc2OC)cc1`, for which the zone of inhibition at 50 µg/mL in the data set on Klebsiella pneumoniae [1] turned out to be 12 mm; in the data set with Proteus vulgaris [2] it was 15 mm; with Staphylococcus aureus [13] it was 12 mm; with Bacillus subtilis [15], 20 mm; in the data set on Escherichia coli [18], 14 mm. Besides, the Activity in the data set with ACHN [3] amounted to 33%; in the data set on THP-1 [5], 0%; in the data set with Calu-1 [7], 31%; in the data set with HCT-116 [12], 31%; with NCI-H460 [14] it was 33%; in the data set with PANC-1 [16] it was 31%. Also, the MIC in the data set on Proteus vulgaris [4], in the data set with Staphylococcus aureus [6], with Bacillus subtilis [10], in the data set on Escherichia coli [11] and in the data set on Klebsiella pneumoniae [17] was 50 µg/mL (≈ 139 µM) each time. The zone of inhibition at 100 µg/mL in the data set with Trichoderma viride was determined as 14 mm; in the data set on Candida albicans, 8 mm; in the data set on Aspergillus niger, 15 mm; in the data set with Aspergillus flavus, 12 mm; in the data set on Penicillium chrysogenum, 12 mm. Further, the inhibition at 10 µM with THP-1 [8] was 0%; with THP-1 [9], 49%.
